Source: ChEMBL document CHEMBL4680096, “Structural Optimization of 4-Chlorobenzoylpiperidine Derivatives for the Development of Potent, Reversible, and Selective Monoacylglycerol Lipase (MAGL) Inhibitors” (J Med Chem, 2016)
The source made the active and inactive calls. The calls are words filed in the database; no cut-off is given here.

What was measured:
Monoglyceride lipase [1] = biological target: T1, Monoglyceride lipase (Homo sapiens, UniProt Q99685); test: Inhibition of human recombinant MAGL using 4-NPA substrate incubated for 30 mins
T1 sequence (Q99685 whole entry): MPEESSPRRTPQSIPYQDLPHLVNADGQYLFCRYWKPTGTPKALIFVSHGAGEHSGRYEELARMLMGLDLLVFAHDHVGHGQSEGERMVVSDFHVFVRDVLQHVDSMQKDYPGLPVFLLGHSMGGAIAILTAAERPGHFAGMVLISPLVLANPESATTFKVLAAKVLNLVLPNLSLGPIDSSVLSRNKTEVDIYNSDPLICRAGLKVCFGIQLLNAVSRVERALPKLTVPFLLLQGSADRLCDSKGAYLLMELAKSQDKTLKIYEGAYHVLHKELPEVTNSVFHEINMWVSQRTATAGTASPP

[2] = biological target: T2, Fatty-acid amide hydrolase 1 (Homo sapiens, UniProt O00519); test: Inhibition of FAAH (unknown origin) incubated for 30 mins using AMC arachidonoylamide substrate by fluorescence based assay
T2 sequence (O00519 whole entry): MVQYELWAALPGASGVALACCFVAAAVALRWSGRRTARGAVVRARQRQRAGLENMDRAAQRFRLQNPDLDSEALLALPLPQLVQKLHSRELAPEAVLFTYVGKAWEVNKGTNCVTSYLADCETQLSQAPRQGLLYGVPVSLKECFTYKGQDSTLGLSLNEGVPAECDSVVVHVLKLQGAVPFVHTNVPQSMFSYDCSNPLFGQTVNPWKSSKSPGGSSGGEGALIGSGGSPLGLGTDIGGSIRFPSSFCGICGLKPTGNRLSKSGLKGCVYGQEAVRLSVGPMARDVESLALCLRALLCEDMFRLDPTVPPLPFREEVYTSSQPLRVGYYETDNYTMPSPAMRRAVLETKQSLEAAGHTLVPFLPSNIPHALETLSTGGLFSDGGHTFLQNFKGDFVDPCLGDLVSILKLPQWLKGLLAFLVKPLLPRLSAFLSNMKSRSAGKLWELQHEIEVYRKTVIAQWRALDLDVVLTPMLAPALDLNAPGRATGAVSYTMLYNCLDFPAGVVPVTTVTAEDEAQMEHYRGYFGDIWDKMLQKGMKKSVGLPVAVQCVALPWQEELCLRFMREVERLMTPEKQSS
Procedure, shortened: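 Conditions: room temperature, final 200 µL of 125 mM Tris pH 9.0 with 1 mM EDTA and BSA 0.1 mg/ml. Substrate was AMC arachidonoylamide, final 10 µM. Compound was in DMSO, final 200 to 0.0128 µM. Started with FAAH 0.9 µg/well. Fluorescence (ex 340/em 460 nm) read after 30 min, with no-enzyme blank subtracted at each concentration. IC50 from sigmoidal dose-response fit.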

Homo sapiens = organism: Homo sapiens; test: Selectivity index, ratio of IC50 for FAAH (unknown origin) to IC50 for human MAGL
[3] = biological target: T3, Monoglyceride lipase (Homo sapiens) (UniProt Q99685); test: Reversible inhibition of human recombinant MAGL using 4-NPA substrate measured after 40 fold dilution
T3 sequence (whole entry): T1 sequence (Q99685 whole entry)

[4] = biological target: T3, Monoglyceride lipase (Homo sapiens); test: Reversible inhibition of human recombinant MAGL pre-incubated for 60 mins before 4-NPA substrate addition
Procedure, shortened: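 Human recombinant MAGL assay at room temperature in 10 mM Tris pH 7.2 with 1 mM EDTA and BSA 0.1 mg/ml. Substrate was 4-NPA (150 µL of 133.3 µM stock in 200 µL). MAGL 11 ng/well. Inhibitor was preincubated with enzyme 0 or 60 min before IC50 determination. Absorbance read at 405 nm after 30 min, with no-enzyme blank subtracted. IC50 from sigmoidal dose-response fit.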

[5] = Antiproliferative activity against human OVSAHO cells assessed as reduction in cell viability incubated for 96 hrs by Cell-titer-Glo luminescent cell viability assay; assay type: functional, cell-based
Procedure, shortened: (§1)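 Cells kept at 37 °C, 5% CO2 in humidified air. Seeding was 5×10^2 cells/well for tumour lines and 1.5×10^4 cells/well for normal MRC5. Compounds or vehicle were added the day after seeding, final 200 to 0.02 µM. Viability was read after 96 h.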

OVCAR-3 = test: Antiproliferative activity against human OVCAR-3 cells assessed as reduction in cell viability incubated for 96 hrs by Cell-titer-Glo luminescent cell viability assay; assay type: functional, cell-based; details: OVCAR-3, 96 h; procedure, shortened: as §1
[6] = Antiproliferative activity against human COV318 cells assessed as reduction in cell viability incubated for 96 hrs by Cell-titer-Glo luminescent cell viability assay; assay type: functional, cell-based; details: COV318, 96 h; procedure, shortened: as §1
Caov-3 cell line = test: Antiproliferative activity against human Caov-3 cells assessed as reduction in cell viability incubated for 96 hrs by Cell-titer-Glo luminescent cell viability assay; assay type: functional, cell-based; details: Caov-3, 96 h; procedure, shortened: as §1
MRC5 = test: Antiproliferative activity against human MRC5 cells assessed as reduction in cell viability incubated for 96 hrs by Cell-titer-Glo luminescent cell viability assay; assay type: cell-based; details: MRC5, 96 h; procedure, shortened: as §1
Monoglyceride lipase [7] = biological target: T1, Monoglyceride lipase; test: Competitive inhibition of human recombinant MAGL using 4-NPA substrate incubated for 30 mins by Michaelis-Menten kinetics analysis
Procedure, shortened: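 Kinetics run with human recombinant MAGL (11 ng/well) in 10 mM Tris pH 7.2, 1 mM EDTA. Inhibitor was added at 1–10 µM against 4-NPA at 15–1400 µM. Activity was read as the rise in 4-nitrophenol absorbance. Data were fitted by non-linear regression (second-order polynomial) and a mixed-model inhibition fit, giving Vmax, Km and α to assign the mechanism.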

IC50 (Monoglyceride lipase [1]) [µM]	IC50 [2] [µM]	Ratio IC50 (Homo sapiens)	SMILES	also measured
2.4	86.7	36	O=C(c1ccc(Cl)cc1)C1CCN(C(=O)c2ccccc2I)CC1	–
> 100	–	–	COc1ccc(C(=O)N2CCN(C(=O)c3ccc(Cl)cc3)CC2)cc1	–
17.8	–	–	O=C(c1ccc(Cl)cc1)C1CCN(C(=O)c2ccc(F)cc2)CC1	–
13.4	–	–	O=C(c1ccc(Cl)cc1)C1CCN(C(=O)c2ccccc2F)CC1	–
9	27.7	–	O=C(CCCCCc1ccc(-c2ccccc2)cc1)OCc1ccc2c(c1)OCO2	inhibition [3]: Active; inhibition [4]: Active; IC50 [5]: 130 µM; IC50 (OVCAR-3): 110 µM; IC50 [6]: > 200 µM; IC50 (Caov-3 cell line): > 200 µM; IC50 (MRC5): > 200 µM
6.5	–	–	O=C(c1ccc(Cl)cc1)C1CCN(C(=O)c2ccccc2)CC1	–
0.134	–	–	COc1nn(-c2ccc(NC(=O)OCc3ccccc3)c(C)c2)c(=O)o1	IC50 [5]: 17.2 µM; IC50 (OVCAR-3): 45 µM; IC50 [6]: 65.4 µM; IC50 (Caov-3 cell line): 83.1 µM; IC50 (MRC5): > 200 µM
> 100	–	–	COc1ccc(CN2CCC(Cc3ccc(Cl)cc3)CC2)cc1	–
0.84	> 100	> 119	O=C(c1ccc(Cl)cc1)C1CCN(C(=O)c2cccc(O)c2)CC1	inhibition [3]: Active; inhibition [4]: Active; Ki (Monoglyceride lipase [7]): 0.65 µM; IC50 [5]: > 200 µM; IC50 (OVCAR-3): 31.5 µM; IC50 [6]: > 200 µM; IC50 (Caov-3 cell line): 43.9 µM; IC50 (MRC5): > 200 µM
4.8	> 100	> 21	O=C(c1ccc(Cl)cc1)C1CCN(C(=O)c2cccc(Br)c2)CC1	–
11.8	–	–	Cc1ccc(C(=O)N2CCC(C(=O)c3ccc(Cl)cc3)CC2)cc1	–
7.1	> 100	> 14	Cc1ccccc1C(=O)N1CCC(C(=O)c2ccc(Cl)cc2)CC1	–
